Reference: ChEMBL document CHEMBL4321830, “A Chemical-Intervention Strategy To Circumvent Peptide Hydrolysis by d-Stereoselective Peptidases” (J Med Chem, 2019)
Active and inactive are the calls of the source. The rule behind the calls is not given here. Where a SMILES comes first, the peptide text is derived from it. [ ]: non-standard residue; d: D form. The star is where a group is joined. d(aIle) = CC[C@H](C)[C@@H](N)C(=O)O; NMeF = CN[C@@H](Cc1ccccc1)C(=O)O; dDab = NCC[C@@H](N)C(=O)O; Octanoyl = CCCCCCCC(=O)*; Dab = NCC[C@H](N)C(=O)O; Aib = CC(C)(N)C(=O)O; Sar = CNCC(=O)O

Tests used:
Staphylococcus aureus = assay: Antibacterial activity against Staphylococcus aureus NCTC 10788 assessed as bacterial growth inhibition by microbroth dilution method; assay type: functional
D-peptidase TriF = assay: Substrate activity at Paenibacillus polymyxa CICC10580 D-peptidase TriF expressed in Escherichia coli BL21 assessed as enzyme-mediated compound hydrolysis at 50 uM incubated for 24 hrs by UPLC-MS analysis; assay type: ADME; details: read-out: Activity
Method in brief: (§1)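 His-purified (Ni-NTA) enzyme from IPTG-induced E. coli BL21 (200 μM IPTG after 15 °C hold). Substrate 50 μM with BogQ 20 nM for 1 h or TriFpep 200 nM for 24 h, 37 °C, in 25% PBS pH 7.4. Quenched with cold methanol, cleavage ratio by UPLC–MS at end point; two independent experiments.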

Escherichia coli [1] = assay: Antibacterial activity against Escherichia coli NCTC 12241 assessed as bacterial growth inhibition by microbroth dilution method; assay type: functional
Escherichia coli [2] = assay: Binding affinity to Escherichia coli NCTC 12241 lipid 2 assessed as formation of zone of inhibition at 60 uM incubated for 16 hrs by spot-on-lawn assay
Method in brief: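 E. coli NCTC 12241 suspended to OD600 ~1.0 in MHB, mixed into molten 0.75% MH soft agar and poured over 1.5% MHA. Peptide (final 60 μM) preincubated at 37 °C with 7 equiv chemically synthesized Gram-positive lipid II, 10 μL spotted alongside peptide alone; 16 h, 37 °C. Loss of inhibition zone indicates lipid II sequestration.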

[3] = Hemolytic activity in sheep erythrocytes assessed as hemolysis at 200 ug/ml incubated for 30 by spectrophotometry relative to control; assay type: ADME, cell-based, Ovis aries, Erythrocyte; details: read-out: Activity
Method in brief: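 Defibrinated sheep blood washed four times in PBS, resuspended, mixed 1:1 with peptide in PBS (200 μg/mL in well before mixing); 30 min, 37 °C. Diluted, centrifuged, supernatant absorbance at 415 nm. Percent hemolysis relative to 0.1% Triton X-100, PBS blank; triplicate, two independent experiments averaged.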

D-peptidase BogQ = assay: Substrate activity at bacterial D-peptidase BogQ expressed in Escherichia coli BL21 assessed as enzyme-mediated compound hydrolysis at 50 uM incubated for 1 hr by UPLC-MS analysis; assay type: ADME; details: bacteria; read-out: Activity; method in brief: as §1

Compound | MIC (Staphylococcus aureus) [µg/mL] | metabolised at 24 h, 50 µM (D-peptidase TriF) [%] | MIC (Escherichia coli [1]) [µg/mL] | metabolised at 1 h, 50 µM (D-peptidase BogQ) [%] | Activity (Escherichia coli [2]) | hemolysis at 0.5 h, 200 ug/ml [3] [%]
CCCCCCCC(=O)N[C@@H](C(=O)N[C@H](CCN)C(=O)NCC(=O)N[C@H](CO)C(=O)N[C@H](Cc1c[nH]c2ccccc12)C(=O)N[C@@H](CO)C(=O)N[C@@H](CCN)C(=O)N[C@H](CCN)C(=O)N(C)[C@@H](Cc1ccccc1)C(=O)N[C@@H](CCC(=O)O)C(=O)N[C@H](C(=O)N[C@@H](C(=O)N[C@@H](C)C(=O)O)C(C)C)C(C)C)C(C)C (Octanoyl-[dV][dDab]G[dS][dW]S[Dab][dDab][NMeF]EV[dV]A-OH) | > 50 |  | 6.25 | 15 | Active | 30
CCCCCCCC(=O)N[C@@H](C(=O)N[C@H](CCN)C(=O)NCC(=O)N[C@H](CO)C(=O)N[C@H](Cc1c[nH]c2ccccc12)C(=O)N(C)CC(=O)N[C@@H](CCN)C(=O)N[C@H](CCN)C(=O)N(C)[C@@H](Cc1ccccc1)C(=O)N[C@@H](CCC(=O)O)C(=O)N[C@H](C(=O)N[C@@H](C(=O)N[C@@H](C)C(=O)O)[C@@H](C)CC)C(C)C)C(C)C (Octanoyl-[dV][dDab]G[dS][dW][Sar][Dab][dDab][NMeF]EV[d(aIle)]A-OH) | > 50 | 0 | 3.13 | 46 |  | 
CCCCCCCC(=O)N[C@@H](C(=O)N[C@H](CCN)C(=O)NCC(=O)N[C@H](CO)C(=O)N[C@H](Cc1c[nH]c2ccccc12)C(=O)NC(C)(C)C(=O)N[C@@H](CCN)C(=O)N[C@H](CCN)C(=O)N[C@@H](Cc1ccccc1)C(=O)N[C@@H](CCC(=O)O)C(=O)N[C@H](C(=O)N[C@@H](C(=O)N[C@@H](C)C(=O)O)C(C)C)C(C)C)C(C)C (Octanoyl-[dV][dDab]G[dS][dW][Aib][Dab][dDab]FEV[dV]A-OH) | > 50 | 0 | 3.13 |  |  | 
CCCCCCCC(=O)N[C@@H](C(=O)N[C@H](CCN)C(=O)NC(C)(C)C(=O)N[C@H](CO)C(=O)N[C@H](Cc1c[nH]c2ccccc12)C(=O)N[C@@H](CO)C(=O)N[C@@H](CCN)C(=O)N[C@H](CCN)C(=O)N(C)[C@@H](Cc1ccccc1)C(=O)N[C@@H](CCC(=O)O)C(=O)N[C@H](C(=O)N[C@@H](C(=O)N[C@@H](C)C(=O)O)C(C)C)C(C)C)C(C)C (Octanoyl-[dV][dDab][Aib][dS][dW]S[Dab][dDab][NMeF]EV[dV]A-OH) | > 50 |  | > 50 | < 5 |  | 
CCCCCCCC(=O)N[C@@H](C(=O)N[C@@H](CCN)C(=O)NCC(=O)N[C@H](CO)C(=O)N[C@H](Cc1c[nH]c2ccccc12)C(=O)N[C@@H](CO)C(=O)N[C@@H](CCN)C(=O)N[C@H](CCN)C(=O)N[C@@H](Cc1ccccc1)C(=O)N[C@@H](CCC(=O)O)C(=O)N[C@H](C(=O)N[C@@H](C(=O)N[C@@H](C)C(=O)O)C(C)C)C(C)C)C(C)C (Octanoyl-[dV][Dab]G[dS][dW]S[Dab][dDab]FEV[dV]A-OH) | > 50 |  | > 50 | 60 |  | 
CCCCCCCC(=O)N[C@@H](C(=O)N[C@@H](C(=O)NCC(=O)N[C@H](CO)C(=O)N[C@H](Cc1c[nH]c2ccccc12)C(=O)N(C)CC(=O)N[C@@H](CCN)C(=O)N[C@H](CCN)C(=O)N(C)[C@@H](Cc1ccccc1)C(=O)N[C@@H](CCC(=O)O)C(=O)N[C@H](C(=O)N[C@@H](C(=O)N[C@@H](C)C(=O)O)C(C)C)C(C)C)C(C)C)C(C)C (Octanoyl-[dV][dV]G[dS][dW][Sar][Dab][dDab][NMeF]EV[dV]A-OH) | > 50 | 0 | > 50 | 12 |  | 
CCCCCCCC(=O)N[C@@H](C(=O)N[C@H](CCN)C(=O)NCC(=O)N[C@H](CO)C(=O)N[C@H](Cc1c[nH]c2ccccc12)C(=O)N(C)CC(=O)N[C@@H](CCN)C(=O)N[C@H](CCN)C(=O)N(C)[C@@H](Cc1ccccc1)C(=O)N[C@@H](CCC(=O)O)C(=O)N[C@H](C(=O)N[C@@H](C(=O)N[C@@H](C)C(=O)O)C(C)C)C(C)C)C(C)C (Octanoyl-[dV][dDab]G[dS][dW][Sar][Dab][dDab][NMeF]EV[dV]A-OH) | > 50 | 0 | 6.25 | 43 | Active | 60 to 78
CCCCCCCC(=O)N[C@@H](C(=O)N[C@H](CCN)C(=O)N(C)CC(=O)N[C@H](CO)C(=O)N[C@H](Cc1c[nH]c2ccccc12)C(=O)N[C@@H](CO)C(=O)N[C@@H](CCN)C(=O)N[C@H](CCN)C(=O)N[C@@H](Cc1ccccc1)C(=O)N[C@@H](CCC(=O)O)C(=O)N[C@H](C(=O)N[C@@H](C(=O)N[C@@H](C)C(=O)O)C(C)C)C(C)C)C(C)C (Octanoyl-[dV][dDab][Sar][dS][dW]S[Dab][dDab]FEV[dV]A-OH) | > 50 |  | > 50 | > 90 |  | 
CCCCCCCC(=O)N[C@@H](C(=O)N[C@H](C)C(=O)NCC(=O)N[C@H](CO)C(=O)N[C@H](Cc1c[nH]c2ccccc12)C(=O)N(C)CC(=O)N[C@@H](CCN)C(=O)N[C@H](CCN)C(=O)N(C)[C@@H](Cc1ccccc1)C(=O)N[C@@H](CCC(=O)O)C(=O)N[C@H](C(=O)N[C@@H](C(=O)N[C@@H](C)C(=O)O)C(C)C)C(C)C)C(C)C (Octanoyl-[dV][dA]G[dS][dW][Sar][Dab][dDab][NMeF]EV[dV]A-OH) | > 50 | 0 | > 50 | 11 |  | 

The next lines start with results.

MIC (Staphylococcus aureus) [µg/mL] | metabolised at 24 h, 50 µM (D-peptidase TriF) [%] | MIC (Escherichia coli [1]) [µg/mL] | metabolised at 1 h, 50 µM (D-peptidase BogQ) [%] | Compound | Activity (Escherichia coli [2]) | hemolysis at 0.5 h, 200 ug/ml [3] [%]
> 50 | 0 | 3.13 |  | CCCCCCCC(=O)N[C@@H](C(=O)N[C@H](CCN)C(=O)NCC(=O)N[C@H](CO)C(=O)N[C@H](Cc1c[nH]c2ccccc12)C(=O)N(C)CC(=O)N[C@@H](CCN)C(=O)N[C@H](CCN)C(=O)N[C@@H](Cc1ccccc1)C(=O)N[C@@H](CCC(=O)O)C(=O)N[C@H](C(=O)N[C@@H](C(=O)N[C@@H](C)C(=O)O)C(C)C)C(C)C)C(C)C (Octanoyl-[dV][dDab]G[dS][dW][Sar][Dab][dDab]FEV[dV]A-OH) | Active | 38
> 50 |  | > 50 | > 90 | CCCCCCCC(=O)N[C@@H](C(=O)N[C@H](CCN)C(=O)NC(C)(C)C(=O)N[C@H](CO)C(=O)N[C@H](Cc1c[nH]c2ccccc12)C(=O)N[C@@H](CO)C(=O)N[C@@H](CCN)C(=O)N[C@H](CCN)C(=O)N[C@@H](Cc1ccccc1)C(=O)N[C@@H](CCC(=O)O)C(=O)N[C@H](C(=O)N[C@@H](C(=O)N[C@@H](C)C(=O)O)C(C)C)C(C)C)C(C)C (Octanoyl-[dV][dDab][Aib][dS][dW]S[Dab][dDab]FEV[dV]A-OH) |  | 
> 50 | 0 | > 50 | 40 | CCCCCCCC(=O)N[C@@H](C(=O)N[C@H](CCN)C(=O)NCC(=O)N[C@H](CO)C(=O)N[C@H](Cc1c[nH]c2ccccc12)C(=O)N(C)CC(=O)N[C@@H](CCN)C(=O)N[C@H](CCN)C(=O)N[C@@](C)(Cc1ccccc1)C(=O)N[C@@H](CCC(=O)O)C(=O)N[C@H](C(=O)N[C@@H](C(=O)N[C@@H](C)C(=O)O)[C@@H](C)CC)C(C)C)C(C)C |  | 
50 | 100 | 1.56 | > 90 | CCCCCCCC(=O)N[C@@H](C(=O)N[C@H](CCN)C(=O)NCC(=O)N[C@H](CO)C(=O)N[C@H](Cc1c[nH]c2ccccc12)C(=O)N[C@@H](CO)C(=O)N[C@@H](CCN)C(=O)N[C@H](CCN)C(=O)N[C@@H](Cc1ccccc1)C(=O)N[C@@H](CCC(=O)O)C(=O)N[C@H](C(=O)N[C@@H](C(=O)N[C@@H](C)C(=O)O)C(C)C)C(C)C)C(C)C (Octanoyl-[dV][dDab]G[dS][dW]S[Dab][dDab]FEV[dV]A-OH) |  | 53
> 50 | 0 | > 50 | 39 | CCCCCCCC(=O)N[C@@H](C(=O)N[C@H](CCN)C(=O)NCC(=O)N[C@H](CO)C(=O)N[C@H](Cc1c[nH]c2ccccc12)C(=O)N(C)CC(=O)N[C@@H](CCN)C(=O)N[C@H](CCN)C(=O)N[C@@](C)(Cc1ccccc1)C(=O)N[C@@H](CCC(=O)O)C(=O)N[C@H](C(=O)N[C@@H](C(=O)N[C@@H](C)C(=O)O)C(C)C)C(C)C)C(C)C |  | 
> 50 |  | > 50 | < 5 | CCCCCCCC(=O)N[C@@H](C(=O)N[C@H](CCN)C(=O)N(C)CC(=O)N[C@H](CO)C(=O)N[C@H](Cc1c[nH]c2ccccc12)C(=O)N[C@@H](CO)C(=O)N[C@@H](CCN)C(=O)N[C@H](CCN)C(=O)N(C)[C@@H](Cc1ccccc1)C(=O)N[C@@H](CCC(=O)O)C(=O)N[C@H](C(=O)N[C@@H](C(=O)N[C@@H](C)C(=O)O)C(C)C)C(C)C)C(C)C (Octanoyl-[dV][dDab][Sar][dS][dW]S[Dab][dDab][NMeF]EV[dV]A-OH) |  | 
> 50 |  | > 50 | 39 | CCCCCCCC(=O)N[C@@H](C(=O)N[C@H](CCN)C(=O)NCC(=O)N[C@H](CO)C(=O)N[C@H](Cc1c[nH]c2ccccc12)C(=O)N[C@@H](CO)C(=O)N[C@@H](CCN)C(=O)N[C@H](CCN)C(=O)N[C@@](C)(Cc1ccccc1)C(=O)N[C@@H](CCC(=O)O)C(=O)N[C@H](C(=O)N[C@@H](C(=O)N[C@@H](C)C(=O)O)C(C)C)C(C)C)C(C)C |  | 
